In ChEMBL document CHEMBL3421574, “Discovery of Potent Inhibitors of Schistosoma mansoni NAD⁺ Catabolizing Enzyme” (J Med Chem, 2015):
The source made the active and inactive calls. No cut-off for these calls is given here.

Assays:
[1] = molecular target: ADP-ribosyl cyclase/cyclic ADP-ribose hydrolase 1 (Homo sapiens) (UniProt P28907); assay: Inhibition of human CD38 at 100 uM by HPLC analysis relative to control
Method in brief: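 Human CD38 with inhibitor at 100 µM, given as percent inhibition. Enzyme activity is measured by HPLC at 20 µM NAD+: isocratic C18 separation (10 mM ammonium phosphate pH 5.5, 1.2% (v/v) acetonitrile, 1 mL/min) with detection at 260 nm, plus radiodetection when [14C]NAD+ is added.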

[2] = Inhibition of recombinant Schistosoma mansoni NACE using 1, N6-etheno NAD+ as substrate by fluorometric analysis
Method in brief: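 Continuous fluorometric read of recombinant SmNACE turning over ε-NAD+ to ε-ADP-ribose (ex 310 nm, em 410 nm), at 37 °C in 10 mM potassium phosphate pH 7.4 with 0.05% (w/v) emulphogen. Initial rates are taken at 6 inhibitor concentrations. IC50 comes from non-linear regression of residual activity against log[inhibitor]. Values are means of three independent determinations.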

[3] = Selectivity ratio of IC50 for human CD38 to IC50 for recombinant Schistosoma mansoni NACE
Schistosoma mansoni [4] = assay: Competitive inhibition of recombinant Schistosoma mansoni NACE by Dixon plot analysis in presence of 1, N6-etheno NAD+
Method in brief: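 Recombinant SmNACE with ε-NAD+ in 10 mM potassium phosphate pH 7.4, 0.05% (w/v) emulphogen, 37 °C. Initial rates are followed fluorometrically as ε-ADP-ribose appears (ex 310 nm, em 410 nm). Three fixed inhibitor concentrations are each combined with ε-NAD+ at 20, 50 and 100 µM, and 1/v is plotted against [I] (Dixon) to assign the inhibition type.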

Schistosoma mansoni [5] = assay: Inhibition of recombinant Schistosoma mansoni NACE using 1, N6-etheno NAD+ as substrate at 100 uM by fluorometric analysis relative to control
Method in brief: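 Single-point screen at 100 µM inhibitor against recombinant SmNACE with ε-NAD+ substrate. Initial-rate fluorescence of ε-ADP-ribose is read (ex 310 nm, em 410 nm) at 37 °C in 10 mM potassium phosphate pH 7.4 with 0.05% (w/v) emulphogen, and expressed as percent inhibition.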

[6] = molecular target: T1, ADP-ribosyl cyclase/cyclic ADP-ribose hydrolase 1 (Homo sapiens, UniProt P28907); assay: Inhibition of human CD38 by HPLC analysis
T1 sequence (P28907 whole entry): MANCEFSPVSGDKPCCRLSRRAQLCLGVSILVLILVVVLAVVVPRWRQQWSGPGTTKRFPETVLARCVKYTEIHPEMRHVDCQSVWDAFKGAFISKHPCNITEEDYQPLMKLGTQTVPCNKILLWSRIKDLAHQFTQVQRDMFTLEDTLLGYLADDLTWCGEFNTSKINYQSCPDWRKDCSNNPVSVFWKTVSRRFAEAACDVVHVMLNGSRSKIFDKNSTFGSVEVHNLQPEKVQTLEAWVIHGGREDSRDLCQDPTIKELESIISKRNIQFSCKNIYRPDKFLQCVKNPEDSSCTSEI

Schistosoma mansoni [7] = assay: Inhibition of recombinant Schistosoma mansoni NACE using NAD+ as substrate at 100 uM by HPLC analysis relative to control
Method in brief: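 HPLC assay for recombinant SmNACE at 20 µM NAD+ substrate, used where compounds fluoresce on their own. Inhibitor is tested at 100 µM. Products are separated isocratically on a C18 column (10 mM ammonium phosphate pH 5.5, 1.2% (v/v) acetonitrile, 1 mL/min) and detected at 260 nm. In some runs [adenosine-U-14C]NAD+ is added with radiodetection.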

| SMILES | inhibition [1] | IC50 ([2]; read-out: IC50) | also measured |
| --- | --- | --- | --- |
| COc1ccccc1CNNC(=O)c1ccoc1C | 0% | 11.6 µM | – |
| COc1ccc(C(=O)NNC(=O)c2ccoc2C)c(O)c1 | 6.7% | 0.074 µM | Ratio IC50 [3]: > 1000; Inhibition type (Dixon plot) (Schistosoma mansoni [4]): Active |
| COc1cc(O)c(/C=N\NC(=O)c2ccoc2C)c(OC)c1 | 0% | 0.19 µM | – |
| Cc1occc1-c1nnc(-c2ccccc2O)o1 | 0% | – | inhibition (Schistosoma mansoni [5]): 0% |
| COc1ccccc1CCNC(=O)c1ccoc1C | – | – | inhibition (Schistosoma mansoni [5]): 0% |
| Cc1occc1C(=O)N(C)/N=C\c1ccccc1O | – | – | IC50 [2]: ND(Insoluble) |
| COc1ccc(O)c(/C=N\NC(=O)c2ccoc2C)c1 | 0% | 0.045 µM | Ratio IC50 [3]: > 1000 |
| Cc1occc1C(=O)N/N=C\c1ccccc1 | – | 330 µM | IC50 [6]: 296 µM |
| Cc1occc1C(=O)N/N=C\c1c(O)cc(Cl)cc1Cl | 0% | 0.077 µM | Ratio IC50 [3]: > 1000 |
| C/C(=N/NC(=O)c1ccoc1C)c1ccccc1O | – | – | IC50 [2]: ND(Insoluble) |
| O=C1c2c(O)cc(O)cc2OC(c2ccc(O)c(O)c2)C1O (racemic) | – | – | inhibition (Schistosoma mansoni [7]): > 40%; inhibition (Schistosoma mansoni [5]): > 40% |
| COc1cc(/C=N\NC(=O)c2ccoc2C)ccc1O | – | 80 µM | IC50 [6]: 103 µM |
| COc1ccc(/C=N\NC(=O)c2ccoc2C)c(O)c1 | 0% | 0.032 µM | Ratio IC50 [3]: > 1000 |
| COc1ccc(-c2nnc(-c3ccoc3C)o2)c(O)c1 | 0% | – | inhibition (Schistosoma mansoni [5]): 0% |
| Cc1occc1C(=O)N/N=C\c1ccccc1O | 20% | 0.13 µM | IC50 [6]: 430 µM; Ratio IC50 [3]: > 1000; Inhibition type (Dixon plot) (Schistosoma mansoni [4]): Active |
| Cc1occc1-c1nnc(-c2cc(Cl)ccc2O)o1 | 0% | – | inhibition (Schistosoma mansoni [5]): 0% |
| COc1ccccc1/C=N\N(C)C(=O)c1ccoc1C | – | 513 µM | – |
| Cc1occc1C(=O)N/N=C\c1cccc(F)c1O | 27.2% | 0.036 µM | IC50 [6]: 26 µM; Inhibition type (Dixon plot) (Schistosoma mansoni [4]): Active |
| Cc1cccc(C(=O)NNC(=O)c2ccoc2C)c1O | – | – | IC50 [2]: ND(Insoluble) |
| Cc1occc1C(=O)N/N=C\c1ccc(O)c(O)c1 | – | 88 µM | IC50 [6]: 109 µM; Inhibition type (Dixon plot) (Schistosoma mansoni [4]): Active |

Further lines, with some results ahead:

| inhibition [1] | IC50 ([2]; read-out: IC50) | SMILES | also measured |
| --- | --- | --- | --- |
| – | 105 µM | Cc1occc1C(=O)N/N=C\c1cccc(C(C)(C)C)c1O | – |
| 66.7% | 0.15 µM | Cc1occc1C(=O)N/N=C\c1cccc(Cl)c1O | IC50 [6]: 14 µM |
| 0% | 0.033 µM | Cc1occc1C(=O)N/N=C\c1cc(Cl)ccc1O | Ratio IC50 [3]: > 1000 |
| 27.6% | 0.25 µM | Cc1occc1C(=O)NNC(=O)c1ccccc1O | IC50 [6]: 120 µM |
| 0% | 59 µM | Cc1cccc(/C=N\NC(=O)c2ccoc2C)c1O | – |
| 0% | 12.3 µM | Cc1occc1C(=O)NNCc1ccccc1O | – |
| 0% | 67 µM | COc1ccccc1/C=N\NC(=O)c1ccoc1C | – |
| 6.7% | 0.039 µM | Cc1occc1C(=O)NNC(=O)c1cc(Cl)ccc1O | Ratio IC50 [3]: > 1000; Inhibition type (Dixon plot) (Schistosoma mansoni [4]): Active |
| – | 131 µM | Cc1occc1C(=O)NCCc1ccccc1O | – |
| 0% | 8.7 µM | Cc1occc1C(=O)N/N=C\c1cccc(O)c1O | – |
